ChEMBL document CHEMBL1151448, “Comparative antianaerobic activities of doripenem determined by MIC and time-kill analysis” (2008)

Tests used:
Type in all cases: functional
[1] = test system: Bacteroides fragilis; experiment: Antimicrobial activity against beta lactamase-positive Bacteroides fragilis isolated from intra-abdominal infection and pelvic inflammatory disease patients after 48 hrs by agar dilution method
Outline: (§1)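 CLSI agar dilution on brucella blood agar supplemented with laked sheep blood, hemin and vitamin K. Inocula of about 1 × 10^5 CFU/spot were applied by Steers replicator, and plates were incubated 48 h at 35°C in an anaerobic glove box. MIC was the concentration giving marked growth reduction versus the anaerobic control plate. QC strains were included each run, and β-lactamase was detected by Cefinase disk.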

[2] = test system: Anaerococcus prevotii; experiment: Antimicrobial activity against Anaerococcus prevotii isolated from intra-abdominal infection and pelvic inflammatory disease patients after 48 hrs by agar dilution method; outline: as §1
[3] = test system: Paraclostridium bifermentans; experiment: Antimicrobial activity against Clostridium bifermentans isolated from intra-abdominal infection and pelvic inflammatory disease patients after 48 hrs by agar dilution method; outline: as §1
[4] = test system: Bacteroides thetaiotaomicron; experiment: Bactericidal activity against beta lactamase-positive Bacteroides thetaiotaomicron isolated from intra-abdominal infection and pelvic inflammatory disease patients assessed as bacterial killing at MIC after 24 hrs by time kill analysis
Outline: (§2)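 Macrodilution time-kill in prereduced brucella broth with 5% laked horse blood, hemin 5 μg/ml and vitamin K1 1 μg/ml, at final inoculum 10^6–10^7 CFU/ml. […] Viable counts were taken at 6, 12, 24 and 48 h on plates incubated 48 h anaerobically. 99.9% kill was taken as bactericidal.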

[5] = test system: Porphyromonas asaccharolytica; experiment: Antimicrobial activity against Porphyromonas asaccharolyticus isolated from intra-abdominal infection and pelvic inflammatory disease patients after 48 hrs by agar dilution method; outline: as §1
[6] = test system: Bacteroides fragilis; experiment: Bactericidal activity against beta lactamase-positive Bacteroides fragilis isolated from intra-abdominal infection and pelvic inflammatory disease patients assessed as bacterial killing at MIC after 24 hrs by time kill analysis; outline: as §2
[7] = test system: Clostridium perfringens; experiment: Antimicrobial activity against Clostridium perfringens isolated from intra-abdominal infection and pelvic inflammatory disease patients after 48 hrs by time kill analysis
Outline: (§3)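 Macrodilution in prereduced brucella broth with 5% laked horse blood cells, 5 μg/ml hemin and 1 μg/ml vitamin K1. Final inoculum 10^6 to 10^7 CFU/ml, prepared inside the anaerobe chamber. Vials incubated 48 h at 35°C in a shaking water bath. MIC read by inspecting the time-kill tubes, alongside an antibiotic-free growth control.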

[8] = test system: Bacteroides thetaiotaomicron; experiment: Antimicrobial activity against beta lactamase-positive Bacteroides thetaiotaomicron isolated from intra-abdominal infection and pelvic inflammatory disease patients after 48 hrs by time kill analysis
Outline: (§4)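 The MIC was read by inspecting macrodilution time-kill tubes. Vials held prereduced brucella broth with 5% laked horse blood cells, hemin 5 μg/ml and vitamin K1 1 μg/ml. Final inoculum was 10^6–10^7 CFU/ml, prepared inside the anaerobe chamber. Vials were incubated 48 h at 35°C in a shaking water bath.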

[9] = test system: Prevotella intermedia; experiment: Bactericidal activity against beta lactamase-positive Prevotella intermedia isolated from intra-abdominal infection and pelvic inflammatory disease patients assessed as bacterial killing at MIC after 24 hrs by time kill analysis
Outline: (§5)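 Anaerobic macrodilution time-kill. Inoculum from brucella blood plates, prepared and diluted in prereduced brucella broth inside the anaerobe chamber. Final 10^6 to 10^7 CFU/ml in prereduced brucella broth with 5% laked horse blood cells, 5 μg/ml hemin and 1 μg/ml vitamin K1. […] Shaken at 35°C for 48 h. Viable counts taken at 6, 12, 24 and 48 h. 99.9% kill taken as bactericidal.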

[10] = test system: Finegoldia magna; experiment: Antimicrobial activity against beta lactamase-positive Finegoldia magna isolated from intra-abdominal infection and pelvic inflammatory disease patients after 48 hrs by time kill analysis; outline: as §4
[11] = test system: Prevotella nigrescens; experiment: Antimicrobial activity against beta lactamase-positive Prevotella nigrescens isolated from intra-abdominal infection and pelvic inflammatory disease patients after 48 hrs by agar dilution method; outline: as §1
[12] = test system: Prevotella corporis; experiment: Antimicrobial activity against beta lactamase-positive Prevotella corporis isolated from intra-abdominal infection and pelvic inflammatory disease patients after 48 hrs by agar dilution method; outline: as §1
[13] = test system: Clostridium perfringens; experiment: Bactericidal activity against Clostridium perfringens isolated from intra-abdominal infection and pelvic inflammatory disease patients assessed as bacterial killing at 2 times MIC after 48 hrs by time kill analysis
Outline: (§6)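 Time-kill in prereduced brucella broth with 5% laked horse blood cells, hemin and vitamin K1. […] Viable counts taken at 6, 12, 24 and 48 h, plates incubated 48 h anaerobically. Kill scored as 90%, 99% or 99.9%; 99.9% defines bactericidal.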

[14] = test system: Fusobacterium mortiferum; experiment: Antimicrobial activity against beta lactamase-positive Fusobacterium mortiferum isolated from intra-abdominal infection and pelvic inflammatory disease patients after 48 hrs by agar dilution method; outline: as §1
[15] = test system: Paeniclostridium sordellii; experiment: Antimicrobial activity against Clostridium sordellii isolated from intra-abdominal infection and pelvic inflammatory disease patients after 48 hrs by agar dilution method; conditions: Paraclostridium sordellii; outline: as §1
[16] = test system: Fusobacterium necrophorum; experiment: Antimicrobial activity against Fusobacterium necrophorum isolated from intra-abdominal infection and pelvic inflammatory disease patients after 48 hrs by agar dilution method; outline: as §1
[17] = test system: Parabacteroides distasonis; experiment: Antimicrobial activity against beta lactamase-positive Bacteroides distasonis isolated from intra-abdominal infection and pelvic inflammatory disease patients after 48 hrs by agar dilution method; outline: as §1
[18] = test system: Prevotella intermedia; experiment: Bactericidal activity against beta lactamase-positive Prevotella intermedia isolated from intra-abdominal infection and pelvic inflammatory disease patients assessed as bacterial killing at 2 times MIC after 48 hrs by time kill analysis; outline: as §5
[19] = test system: Clostridioides difficile; experiment: Antimicrobial activity against Clostridium difficile isolated from intra-abdominal infection and pelvic inflammatory disease patients after 48 hrs by time kill analysis; outline: as §3
[20] = test system: Clostridium perfringens; experiment: Bactericidal activity against Clostridium perfringens isolated from intra-abdominal infection and pelvic inflammatory disease patients assessed as bacterial killing at MIC after 24 hrs by time kill analysis; outline: as §6
[21] = test system: Prevotella denticola; experiment: Antimicrobial activity against beta lactamase-positive Prevotella denticola isolated from intra-abdominal infection and pelvic inflammatory disease patients after 48 hrs by agar dilution method; outline: as §1
[22] = test system: Peptostreptococcus anaerobius; experiment: Antimicrobial activity against Peptostreptococcus anaerobius isolated from intra-abdominal infection and pelvic inflammatory disease patients after 48 hrs by agar dilution method; outline: as §1
[23] = test system: Clostridioides difficile; experiment: Antimicrobial activity against Clostridium difficile isolated from intra-abdominal infection and pelvic inflammatory disease patients after 48 hrs by agar dilution method; outline: as §1
[24] = test system: [Clostridium] innocuum; experiment: Antimicrobial activity against Clostridium innocuum isolated from intra-abdominal infection and pelvic inflammatory disease patients after 48 hrs by agar dilution method; outline: as §1
[25] = test system: Porphyromonas levii; experiment: Antimicrobial activity against Porphyromonas levii isolated from intra-abdominal infection and pelvic inflammatory disease patients after 48 hrs by agar dilution method; outline: as §1
[26] = test system: Prevotella bivia; experiment: Antimicrobial activity against beta lactamase-positive Prevotella bivia isolated from intra-abdominal infection and pelvic inflammatory disease patients after 48 hrs by agar dilution method; outline: as §1
[27] = test system: Bacteroides ovatus; experiment: Antimicrobial activity against beta lactamase-positive Bacteroides ovatus isolated from intra-abdominal infection and pelvic inflammatory disease patients after 48 hrs by agar dilution method; outline: as §1

C[C@@H](O)[C@H]1C(=O)N2C(C(=O)O)=C(S[C@@H]3CN[C@H](C(=O)Nc4cccc(C(=O)O)c4)C3)[C@H](C)[C@H]12
99%: Activity [13] | Activity [18]
0.25 µg/mL: MIC [1] | MIC50 [1] | MIC50 [26] | MIC90 [26]
2 µg/mL: MIC90 [1] | MIC90 [22] | MIC [24] | MIC50 [24] | MIC90 [27]
8 µg/mL: MIC90 [23]
0.06 µg/mL: MIC90 [11] | MIC90 [12] | MIC [14] | MIC50 [14]
4 µg/mL: MIC [19] | MIC [23] | MIC50 [23]
90%: Activity [4] | Activity [6] | Activity [9] | Activity [20]
0.125 µg/mL: MIC [3] | MIC [7] | MIC90 [16] | MIC50 [21]
1 µg/mL: MIC90 [17]
≤ 0.016 µg/mL: MIC [2] | MIC [5] | MIC [16] | MIC50 [16] | MIC [25]
0.03 µg/mL: MIC [10] | MIC50 [11] | MIC50 [12] | MIC [15]
0.5 µg/mL: MIC [8] | MIC90 [14] | MIC [17] | MIC50 [17] | MIC90 [21] | MIC50 [22] | MIC [27] | MIC50 [27]
